From ChEMBL document CHEMBL4428026, “Discovery of New Monocarbonyl Ligustrazine-Curcumin Hybrids for Intervention of Drug-Sensitive and Drug-Resistant Lung Cancer” (J Med Chem, 2016)
Calls of active or inactive are those of the source. The calls are words filed in the database; no cut-off is given here.

How the values were obtained:
[1] = Acute toxicity in ICR mouse assessed as mortality at 200 to 450 mg/kg, ip measured at 1 hr post treatment; format: organism-based; conditions: in vivo
Summary of the method: (§1)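 Male and female ICR mice (7 weeks), randomized, 10 per group, given one intraperitoneal dose at 200, 250, 300, 350, 400 or 450 mg/kg. Animals were watched for abnormal behaviour and deaths up to two weeks. Deaths were tallied at 1 h, 4 h, day 3 and days 4-14, with survival on day 14. LD50 was calculated with 95% confidence limits.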

[2] = Acute toxicity in ICR mouse assessed as survival at 200 mg/kg, ip measured on day 14; format: organism-based; conditions: in vivo; summary of the method: as §1
A549 [3] = experiment: Induction of apoptosis in human A549 cells assessed as increase in Bax expression at 2.1 to 4.2 uM after 24 hrs by Western blot method; format: functional, cell-based
Summary of the method: (§2)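 Cells were plated at 1 × 10^6/well overnight, then treated 24 h with vehicle DMSO (0.1%, v/v) or compound (A549, 2.1 or 4.2 µM; A549/DDP, 0.6 or 1.2 µM). Lysis was at 4 °C. Lysates were run on SDS-PAGE (7.5% gel, 20 µg/lane) and immunoblotted with ECL detection; phospho-Akt Ser473 and phospho-ERK Thr202/Tyr204 were probed. Bands were normalized to GAPDH (TrxR, Trx) or β-actin. Three independent experiments were run.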

A549/CDDP [4] = experiment: Inhibition of NFkappaB phosphorylation in human A549/CDDP cells at 0.6 to 1.2 uM after 24 hrs by Western blot method; format: cell-based; summary of the method: as §2
A549/CDDP [5] = experiment: Inhibition of ERK phosphorylation in human A549/CDDP cells at 0.6 to 1.2 uM after 24 hrs by Western blot method; format: cell-based; summary of the method: as §2
A549 [6] = experiment: Induction of apoptosis in human A549 cells at 2.1 to 4.2 uM after 24 hrs by annexin V-FITC/propidium iodide staining-based flow cytometry; format: functional, cell-based
Summary of the method: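 Cells were seeded at 1 × 10^5/well and treated 24 h with DMSO (1%) or compound. They were then washed in PBS, stained with FITC-Annexin V and propidium iodide, and apoptotic fractions were quantified by flow cytometry.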

[7] = Acute toxicity in ip dosed ICR mouse assessed as mortality measured up to 2 weeks; format: organism-based; conditions: in vivo; summary of the method: as §1
A549 [8] = experiment: Decrease in TrxR expression in human A549 cells at 2.1 to 4.2 uM after 24 hrs by Western blot method; format: functional, cell-based; summary of the method: as §2
A549/CDDP [9] = experiment: Decrease in Trx expression in human A549/CDDP cells at 0.6 to 1.2 uM after 24 hrs by Western blot method; format: functional, cell-based; summary of the method: as §2

COc1cc(/C=C/C(=O)/C=C/c2nc(C)c(C)nc2C)ccc1O
Activity [1]: Non-Toxic | survival at 14 day [2]: 90% | Activity (A549 [3]): Active | inhibition (A549/CDDP [4]): Active | inhibition (A549/CDDP [5]): Active | Activity (A549 [6]): Active | LD50 at 336 h [7]: 285 mg/kg | Activity (A549 [8]): Active | Activity (A549/CDDP [9]): Active
